Experiments:
[1] = molecular target: T1, 5-hydroxytryptamine receptor 2A (Homo sapiens, UniProt P28223); assay: Intrinsic activity at human recombinant 5HT2A receptor expressed in HEK293E cells by FLIPR assay at 3 uM relative to control; format: cell-based
Procedure, shortened: (§1)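 FLIPR calcium mobilization in HEK293E cells expressing the human receptor. Intrinsic activity is expressed relative to activation by 3 µM serotonin, defined as 1.0. Values are means of ≥2 independent 12-point dose-response curves.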

[2] = molecular target: T2, 5-hydroxytryptamine receptor 2C (Homo sapiens, UniProt P28335); assay: Agonist activity at human recombinant 5HT2C receptor expressed in HEK293E cells by FLIPR assay; format: functional, cell-based
T2 sequence (P28335 whole entry): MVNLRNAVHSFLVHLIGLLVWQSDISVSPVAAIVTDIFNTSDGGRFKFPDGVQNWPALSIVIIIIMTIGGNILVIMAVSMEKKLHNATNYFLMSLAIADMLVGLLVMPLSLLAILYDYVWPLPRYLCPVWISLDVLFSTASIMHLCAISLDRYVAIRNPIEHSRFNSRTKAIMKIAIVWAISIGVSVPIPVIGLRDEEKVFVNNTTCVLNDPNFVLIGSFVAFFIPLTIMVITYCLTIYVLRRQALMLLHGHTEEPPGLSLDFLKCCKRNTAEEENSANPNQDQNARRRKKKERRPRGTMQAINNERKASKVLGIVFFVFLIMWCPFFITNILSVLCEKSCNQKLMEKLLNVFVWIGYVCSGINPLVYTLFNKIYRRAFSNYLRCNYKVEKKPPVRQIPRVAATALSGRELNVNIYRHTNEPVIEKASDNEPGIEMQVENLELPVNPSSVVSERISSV
Procedure, shortened: (§2)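 Calcium mobilization measured by FLIPR in HEK293E cells expressing human 5-HT2A, 5-HT2B or 5-HT2C receptor. Values are means of ≥2 independent 12-point dose-response curves (n ≥4 where SD is given). mCPP is the positive control.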

[3] = molecular target: T1, 5-hydroxytryptamine receptor 2A; assay: Agonist activity at human recombinant 5HT2A receptor expressed in HEK293E cells by FLIPR assay; format: functional, cell-based; procedure, shortened: as §2
[4] = molecular target: T2, 5-hydroxytryptamine receptor 2C; assay: Displacement of [125I]DOI from human recombinant 5HT2C receptor expressed in HEK293E cells; format: cell-based
Procedure, shortened: (§3)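 Radioligand binding with [125I]DOI at the human 5-HT2C or 5-HT2A receptor. Ki is the mean of ≥2 independent 12-point dose-response curves (n ≥4 where SD is given).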

[5] = molecular target: T1, 5-hydroxytryptamine receptor 2A; assay: Displacement of [125I]DOI from human recombinant 5HT2A receptor expressed in HEK293E cells; format: cell-based; procedure, shortened: as §3
[6] = molecular target: T3, 5-hydroxytryptamine receptor 2C (Homo sapiens) (UniProt P28335); assay: Intrinsic activity at human recombinant 5HT2C receptor at 3 uM expressed in HEK293E cells by FLIPR assay relative to control; format: cell-based; procedure, shortened: as §1
T3 sequence (whole entry): T2 sequence (P28335 whole entry)

[7] = molecular target: T4, 5-hydroxytryptamine receptor 2B (Homo sapiens, UniProt P41595); assay: Displacement of [3H]LSD from human recombinant 5HT2B receptor expressed in HEK293E cells
T4 sequence (P41595 whole entry): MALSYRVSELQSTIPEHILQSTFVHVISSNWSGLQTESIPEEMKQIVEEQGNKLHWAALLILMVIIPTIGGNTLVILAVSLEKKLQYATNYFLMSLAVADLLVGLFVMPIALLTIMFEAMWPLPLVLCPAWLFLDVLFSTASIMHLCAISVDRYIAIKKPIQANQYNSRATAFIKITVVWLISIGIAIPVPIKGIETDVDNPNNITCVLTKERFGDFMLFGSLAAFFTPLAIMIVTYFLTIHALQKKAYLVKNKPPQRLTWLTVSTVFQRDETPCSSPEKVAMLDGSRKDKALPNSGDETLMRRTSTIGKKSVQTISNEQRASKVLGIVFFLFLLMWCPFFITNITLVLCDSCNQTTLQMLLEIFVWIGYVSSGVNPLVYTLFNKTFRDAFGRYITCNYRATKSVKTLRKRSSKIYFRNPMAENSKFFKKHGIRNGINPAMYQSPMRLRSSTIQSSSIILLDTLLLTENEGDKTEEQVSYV

[8] = molecular target: T4, 5-hydroxytryptamine receptor 2B; assay: Agonist activity at human recombinant 5HT2B receptor expressed in HEK293E cells by FLIPR assay; format: functional, cell-based; procedure, shortened: as §2
[9] = molecular target: T4, 5-hydroxytryptamine receptor 2B; assay: Intrinsic activity at human recombinant 5HT2B receptor expressed in HEK293E cells by FLIPR assay at 3 uM relative to control; format: cell-based; procedure, shortened: as §1
[10] = molecular target: 5-hydroxytryptamine receptor 2B (Rattus norvegicus) (UniProt P30994); assay: Intrinsic activity at 5HT2B receptor in rat fundus at 10 uM relative to control
5-hydroxytryptamine receptor 2B (Rattus norvegicus), sequence (P30994 whole entry, looked up): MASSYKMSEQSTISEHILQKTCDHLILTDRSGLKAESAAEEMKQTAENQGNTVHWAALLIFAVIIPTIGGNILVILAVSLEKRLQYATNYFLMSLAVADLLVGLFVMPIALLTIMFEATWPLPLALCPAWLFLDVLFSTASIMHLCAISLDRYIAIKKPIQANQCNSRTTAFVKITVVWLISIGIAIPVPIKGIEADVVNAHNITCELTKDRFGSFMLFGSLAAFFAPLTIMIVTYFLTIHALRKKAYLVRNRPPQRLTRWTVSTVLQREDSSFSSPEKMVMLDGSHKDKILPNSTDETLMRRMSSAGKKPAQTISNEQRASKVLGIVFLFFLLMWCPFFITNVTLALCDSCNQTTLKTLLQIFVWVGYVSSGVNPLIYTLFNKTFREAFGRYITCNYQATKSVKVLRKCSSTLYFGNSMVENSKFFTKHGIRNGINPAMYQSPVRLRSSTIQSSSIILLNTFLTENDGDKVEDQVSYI

Rattus norvegicus [11] = organism: Rattus norvegicus; assay: Antiobesity activity in Sprague-Dawley rat assessed as reduction of food intake after 20 hrs; format: functional, organism-based
Rattus norvegicus [12] = assay: Antiobesity activity in Sprague-Dawley rat assessed as reduction of body weight at 30 mg/kg, po after 4 days; format: functional; design: scale not given: the % may be the effect or the level left
Procedure, shortened: (§4)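 Male Sprague–Dawley rats, about 240 g (n = 8), were dosed orally once daily for 4 days with compound or vehicle (14% propylene glycol, 1% tween, 85% water, v/v/v). Body weight, food and water intake were measured daily and compared with vehicle.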

[13] = Plasma concentration in Sprague-Dawley rat at 10 mg/kg, po after 8 hrs; format: ADME, organism-based; design: dose 10 mg/kg, route oral
Procedure, shortened: (§5)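 Male Sprague–Dawley rats given a single oral dose, 2 animals per value. AUC is taken over 0–8 h. Plasma and total brain levels are measured at 8 h post dose.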

Rattus norvegicus [14] = assay: Antiobesity activity in Sprague-Dawley rat assessed as reduction of food intake at 30 mg/kg, po after 20 hrs; format: functional; design: scale not given: the % may be the effect or the level left
Procedure, shortened: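 Male Sprague–Dawley rats (n = 6) are dosed orally 60 min before dark-cycle onset. Vehicle is 14% propylene glycol, 1% tween, 85% water (v/v/v). Food pellet consumption over 20 h is compared with vehicle-treated animals as percent reduction. Water intake and locomotor activity are recorded at the same time.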

Rattus norvegicus [15] = assay: Antiobesity activity in Sprague-Dawley rat assessed as reduction of food intake at 10 mg/kg, po after 20 hrs; format: functional; design: scale not given: the % may be the effect or the level left
[16] = AUC in Sprague-Dawley rat at 10 mg/kg, po after 8 hrs; format: ADME, organism-based; design: time < 8 hr, dose 10 mg/kg, route oral; settings: plasma; procedure, shortened: as §5
[17] = Tmax in Sprague-Dawley rat at 10 mg/kg, po; format: ADME, organism-based; design: dose 10 mg/kg, route oral; settings: in vivo
Procedure, shortened: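 Male Sprague–Dawley rats were dosed po only at 1 or 10 mpk. Values are means of 2 animals. AUC was collected over 4 h. Plasma and total brain levels were taken at 4 h post dose.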

Rattus norvegicus [18] = assay: Antiobesity activity in Sprague-Dawley rat assessed as reduction of caloric intake at 30 mg/kg, po after 4 days; format: functional; design: scale not given: the % may be the effect or the level left; procedure, shortened: as §4
Brain = assay: Drug level in Sprague-Dawley rat brain at 10 mg/kg, po after 8 hrs; format: ADME, organism-based; design: dose 10 mg/kg, route oral; settings: in vivo; procedure, shortened: as §5

T1 sequence (P28223 whole entry): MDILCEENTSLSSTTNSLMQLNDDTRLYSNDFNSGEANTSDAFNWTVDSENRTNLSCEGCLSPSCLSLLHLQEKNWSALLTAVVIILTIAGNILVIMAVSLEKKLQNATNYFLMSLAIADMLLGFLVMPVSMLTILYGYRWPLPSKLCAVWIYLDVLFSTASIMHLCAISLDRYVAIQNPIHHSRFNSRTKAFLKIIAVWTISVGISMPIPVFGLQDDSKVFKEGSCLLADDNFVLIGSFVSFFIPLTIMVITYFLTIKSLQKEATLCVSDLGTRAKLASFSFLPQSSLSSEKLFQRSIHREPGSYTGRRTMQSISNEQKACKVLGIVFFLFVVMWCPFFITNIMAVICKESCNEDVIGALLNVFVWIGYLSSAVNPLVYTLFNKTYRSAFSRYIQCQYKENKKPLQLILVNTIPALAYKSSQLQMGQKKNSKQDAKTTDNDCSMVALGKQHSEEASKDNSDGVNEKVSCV

| Compound | Intrinsic activity [1] | EC50 [2] | EC50 [3] | Ki [4] | Ki [5] | Intrinsic activity [6] | Ki [7] | EC50 [8] | Intrinsic activity [9] | other results |
| --- | --- | --- | --- | --- | --- | --- | --- | --- | --- | --- |
| Cc1cccc2c1N1CCNCC1NC2=O (configuration not stated) | 0 | 4200 nM | > 10000 nM | 6150 nM | > 10000 nM | 0.4 | 2390 nM | – | – | – |
| Cc1cccc2c1C(=O)NC1CCNCCN21 (configuration not stated) | 1 | 2 nM | 70 nM | 2.9 nM | 141 nM | 1 | 10 nM | 61 nM | 0.44 | Intrinsic activity [10]: 0.2 |
| O=C1NC2CNCCN2c2c(Cl)cccc21 (configuration not stated) | – | > 10000 nM | – | > 10000 nM | > 10000 nM | 0 | > 10000 nM | – | – | – |
| O=C1NC2CNCCN2c2cccc(Cl)c21 (configuration not stated) | 0 | 43 nM | > 10000 nM | 223 nM | 334 nM | 0.8 | 18 nM | > 10000 nM | 0 | – |
| Clc1cccc(N2CCNCC2)c1 | 0.3 | – | – | – | – | 1 | – | – | 0.4 | – |
| O=C1NC2CNCCCN2c2cccc(Cl)c21 (racemic) | – | – | – | 1550 nM | 13600 nM | – | 734 nM | – | – | – |
| O=C1NC2CNCCN2c2ccccc21 (single isomer, unassigned) | – | 137 nM | – | 1940 nM | 1980 nM | 0.96 | 137 nM | – | – | – |
| Cc1ccc2c(c1)C(=O)NC1CNCCN21 (single isomer, unassigned) | 0.34 | 133 nM | > 705 nM | 998 nM | 1220 nM | 1 | 61 nM | > 10000 nM | 0 | – |
| Cc1ccc2c(c1)N1CCNCC1NC2=O (single isomer, unassigned) | 0.26 | 34 nM | > 1000 nM | 479 nM | 600 nM | 1 | 280 nM | > 10000 nM | 0 | – |
| O=C1NC2CNCCN2c2cccc(C(F)(F)F)c21 (single isomer, unassigned) | – | 92 nM | – | 153 nM | 184 nM | 0.93 | 13 nM | > 10000 nM | – | – |
| O=C1NC2CNCCN2c2ccc(Cl)cc21 (single isomer, unassigned) | – | 110 nM | – | 757 nM | 397 nM | 0.97 | 72 nM | – | – | – |
| O=C1NC2CCNCCN2c2cccc(Cl)c21 (single isomer, unassigned) | 0.8 | 1.8 nM | 130 nM | 9 nM | 168 nM | 1 | 23 nM | 46 nM | 0.5 | – |
| O=C1NC2CCNCCN2c2ccccc21 (single isomer, unassigned) | 1 | 16 nM | 248 nM | 49 nM | 269 nM | 0.8 | 67 nM | 101 nM | 0.6 | – |
| Cc1cccc2c1C(=O)NC1CNCCN21 (single isomer, unassigned; (+)) | 0 | – | – | – | – | 1 | – | – | 0 | Activity (Rattus norvegicus [11]): Dose-dependent effect |
| Cc1ccc2c(c1)N1CCNCCC1NC2=O (stereo in doubt; (+)-3c) [listing 1 of 2 here] | – | 6.6 nM | 952 nM | 6.5 nM | 364 nM | – | 41 nM | > 10000 nM | – | Activity (Rattus norvegicus [12]): 2.7%; concentration at 8 h [13]: 714 nM; Activity (Rattus norvegicus [14]): 25%; Activity (Rattus norvegicus [15]): 18%; AUC at 8 h [16]: 9.24 µM·h; Tmax [17]: 1.5 h; Activity (Rattus norvegicus [18]): 19%; Drug uptake (Brain): 108 nmol/kg |
| Cc1ccc2c(c1)N1CCNCCC1NC2=O (stereo in doubt; (+)-3c) [listing 2 of 2 here] | 0.28 | – | – | – | – | 1.1 | – | – | 0 | – |
| Cc1cccc2c1C(=O)NC1CNCCN21 (stereo in doubt; (-)-2a) [listing 1 of 2 here] | – | 989 nM | – | 2080 nM | 4480 nM | – | 206 nM | – | – | – |
| Cc1cccc2c1C(=O)NC1CNCCN21 (stereo in doubt; (-)-2a) [listing 2 of 2 here] | – | – | – | – | – | 0.9 | – | – | – | – |
| Cc1ccc2c(c1)N1CCNCCC1NC2=O (stereo in doubt; (-)-3c) [listing 1 of 2 here] | – | 92 nM | > 10000 nM | 60 nM | 454 nM | – | 51 nM | – | – | – |
| Cc1ccc2c(c1)N1CCNCCC1NC2=O (stereo in doubt; (-)-3c) [listing 2 of 2 here] | 0.11 | – | – | – | – | 0.66 | – | – | – | – |

From ChEMBL document CHEMBL1158511, “Tricyclic dihydroquinazolinones as novel 5-HT2C selective and orally efficacious anti-obesity agents” (Bioorg Med Chem Lett, 2010)
